Rows were chosen to be rich in hits. Some 1.1% of all compounds tested hit in one or more screens of this group.
ABCB6 inh MLPCN – inhibitors of human ABC transporter ABCB6; actives 0.19% (n = 360,000); Q9NP58; K562-ABCB6 porphyrin accumulation, flow cytometry, 1 h; hits give low values; fluorescence ratio to DMSO, % at 10 µM; AID 602162;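 active = fluorescence ratio to DMSO below 75%, the collection mean minus 3 SD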;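 note: signal is porphyrin accumulated inside mitochondria; lower ratio means ABCB6 inhibition with less porphyrin fluorescence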
iPSC survival up – hiPSC single-cell survival enhancement. ATPlite luminescence; 100% = ROCK inhibitor wells, 0% = DMSO. survival enhancement, % at 20 µM. actives 0.044% (n = 360,000); in the data active = survival enhancement above about 18%;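 note: cells exposed to compounds for 16 hours before the ATP read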
FAS TE block – blocks the thioesterase domain of human fatty acid synthase | P49327 | recombinant FAS-TE, OMFH fluorogenic substrate, fluorescence endpoint | inhibition, % at 15 µM | actives 0.67% (n = 360,000) | AID 602261;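 active = compounds whose normalised, plate-corrected inhibition of enzyme fluorescence in the single-dose primary screen is 50% or more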
SENP1 inh – inhibitors of human SENP1 SUMO protease catalytic domain; Q9P0U3; actives 0.21% (n = 360,000); recombinant SENP1 catalytic domain, CyPet-SUMO1-YPet FRET cleavage; inhibition, % at 10 µM;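 active = inhibition at least 30% at 10 µM, raw YFP signal under a set limit, fluorescence ratio 0.5 to 1.5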
Target sequence (Q9P0U3 419-644 limits assumed): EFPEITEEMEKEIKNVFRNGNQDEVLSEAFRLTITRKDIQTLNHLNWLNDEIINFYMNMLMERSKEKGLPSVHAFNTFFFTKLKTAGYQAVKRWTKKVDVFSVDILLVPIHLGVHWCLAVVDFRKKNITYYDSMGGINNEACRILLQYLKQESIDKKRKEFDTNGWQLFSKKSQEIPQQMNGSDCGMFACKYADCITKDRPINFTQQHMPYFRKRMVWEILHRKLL
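Test system: human SENP1 catalytic domain; medium: Tris pH 8 buffer plus EDTA, NaCl, BME, BSA, NP40, catalase; incubation: 50 min reaction at room temperature; technique: FRET, CFP and YFP emission; controls: no-enzyme low control and enzyme-plus-DMSO high control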
SENP1 conf – confirmation of human SENP1 SUMO protease inhibitors; shares compounds with SENP1 inh; recombinant SENP1, CyPet-SUMO1-YPet FRET cleavage; inhibition, % at 10 µM; actives 34% (n = 520); in the data active = inhibition mostly above about 35%, no sharp cut-off; inactive = mostly below about 32%
SENP1 kinetic – confirmation of human SENP1 SUMO protease inhibitors, kinetic; shares compounds with SENP1 inh; recombinant SENP1, CyPet-SUMO1-YPet FRET kinetic cleavage; inhibition, % at 10 µM; actives 26% (n = 520); AID 651690; in the data active = inhibition mostly above about 32%, no sharp cut-off; inactive = mostly below about 29%
Large screens that a line does not name were inactive (follow-up assays come after a bar, where shown).

Cc1cccc(-c2noc(-c3cc4ccccc4oc3=O)n2)c1	SENP1 inh 51.1 | SENP1 conf inactive | SENP1 kinetic inactive
Cc1c(NC(=O)/C(C#N)=C/c2ccccc2)c(=O)n(-c2ccccc2)n1C	none
O=C(CCc1ccccc1)NCc1ccc2c(c1)OCO2	none
CC(C)C(=O)N(Cc1ccccc1)S(=O)(=O)c1ccc2c(c1)oc(=O)n2C	SENP1 inh 42.7 | SENP1 conf inactive | SENP1 kinetic inactive
Cc1ccc(OC(=O)CN2C(=O)c3ccccc3C2=O)cc1C	none
COc1ccc(C(=O)NCc2nnc(SCC(=O)N3CCCC3)o2)cc1	none
CC1(C)CC(=O)C2=C(C1)Nc1ccccc1S2	SENP1 inh 46.0 | SENP1 conf 29.3 | SENP1 kinetic inactive
COc1ccc(-n2c(C(C)n3nc(C)c([N+](=O)[O-])c3C)n[nH]c2=S)cc1 (stereo not drawn)	none
COc1ccc2cc(C3=CC(=O)CC(C)(C)C3=O)ccc2c1	SENP1 inh 32.1 | SENP1 conf inactive | SENP1 kinetic inactive
COc1ccc(O)c(C2=Nc3ccccc3N=C(c3ccco3)C2)c1	none
CNc1nc(-c2ccc([N+](=O)[O-])cc2)cs1	SENP1 inh 43.8 | SENP1 conf inactive | SENP1 kinetic inactive
O=C(Nc1cc([N+](=O)[O-])ccc1N1CCOCC1)c1cccs1	none
O=C(c1cccc(F)c1)N1CCCc2ccccc21	none
O=C1Nc2ccccc2Oc2cc([N+](=O)[O-])cc(Oc3ccccc3)c21	SENP1 inh 59.0 | SENP1 conf inactive | SENP1 kinetic inactive
C1CCN(CC2CCCCN2)CC1 (stereo not drawn)	SENP1 inh 45.5 | SENP1 conf inactive | SENP1 kinetic inactive
O=C1OCCN1C(=O)[C@H]1[C@H](c2ccccc2)C(c2cccc(Cl)c2)=NN1c1ccc(Br)cc1	none
COc1cccc(C2C3=C(N=c4s/c(=C\c5ccc(O)cc5)c(=O)n42)c2ccccc2CC3)c1OC (stereo not drawn)	none
OC(CON=C1c2ccccc2-c2ccccc21)CN1CCNCC1 (stereo not drawn)	none
Cc1ccc(S(=O)(=O)N2CCN(CCc3ccccc3)CC2)c(C)c1	none
Cc1cccc(Oc2cc([N+](=O)[O-])cc3c2C(=O)Nc2ccccc2O3)c1	none
O=C(NCc1ccco1)C12CN(Cc3ccccc3)CC1C(c1ccc([N+](=O)[O-])cc1)=NO2 (stereo not drawn)	none
CCOc1ccc(CCNC(=O)Nc2cccc(OC)c2)cc1OCC	none
Cc1ccc(NC(=S)N(Cc2cccs2)Cc2cc3cccc(C)c3[nH]c2=O)cc1	none
CN(C)S(=O)(=O)c1ccc(N2CCCC2)c(C(=O)OCC(=O)NC2CCCCC2)c1	none
Cc1cccc(C)c1NC(=O)C(C)n1c(-c2ccc(=O)[nH]c2)nc2ccccc21 (stereo not drawn)	SENP1 inh 39.7 (no result: ABCB6 inh MLPCN, iPSC survival up, FAS TE block) | SENP1 conf inactive | SENP1 kinetic inactive
CCOc1ccc(NC(=O)/C=C/c2ccccc2)c([N+](=O)[O-])c1	SENP1 inh 37.1 | SENP1 conf inactive | SENP1 kinetic inactive
N#CC(=NCc1cccnc1)C1=C(O)c2ccccc2C1=O	none
Cc1ccc(S(=O)(=O)NCC(=O)NC2CC2)cc1	none
Cc1cc(C)cc(N2CCCn3c2nc2c3c(=O)n(CC(=O)OCc3ccccc3)c(=O)n2C)c1	none
O=C1c2cc(CO)cc(O)c2C(=O)c2c(O[C@@H]3OC(CO)[C@@H](O)[C@@H](O)[C@@H]3O)cccc21 (stereo partly drawn)	SENP1 inh 42.6 | SENP1 conf 45.5 | SENP1 kinetic inactive
O=C(NCCN1C(=O)S/C(=C\c2ccc(Cl)c(Cl)c2)C1=O)c1cnccn1	none
Cc1sc(-c2ccccn2)nc1OC(=O)c1ccc(F)cc1F	SENP1 inh 51.5 | SENP1 conf 49.9 | SENP1 kinetic 69.1
COc1ccc2c(c1)c1nc3ccccc3nc1n2Cc1ccc(OC)c(OC)c1	SENP1 inh 38.6 | SENP1 conf 62.8 | SENP1 kinetic 52.0
Cn1c(=O)cc(OCCCC(=O)NCCC2=CCCCC2)c2ccccc21	none
Cc1ccc(C)c(S(=O)(=O)N2CCN(C(C(=O)Nc3ccc(F)cc3)c3ccccc3)CC2)c1 (stereo not drawn)	none
CCc1nc(N2CCN(C(=S)NCCCOC)CC2)c2c3c(sc2n1)CCCC3	none
CCOC(=O)C(C)Sc1nnc(Cc2cc(=O)[nH]c(=O)[nH]2)n1-c1ccc(Cl)cc1 (stereo not drawn)	SENP1 inh 64.2 | SENP1 conf inactive | SENP1 kinetic inactive
CC(C(=O)NCC1(c2ccccc2)CCOCC1)N1CCOCC1 (stereo not drawn)	none
c1ccc(CN2CCN(C3=Nc4cccc5cccc3c45)CC2)cc1	SENP1 inh 82.5 | SENP1 conf 89.3 | SENP1 kinetic 53.1
CCn1ccc(C(=O)Nc2ncc(C)s2)n1	none
O=C1/C(=C/c2ccc([N+](=O)[O-])cc2)Oc2cc(O)ccc21	SENP1 inh 62.5 | SENP1 conf 45.0 | SENP1 kinetic inactive
CSc1nnc2c(n1)OC(C)N(C(=O)c1ccccc1)c1ccccc1-2 (stereo not drawn)	SENP1 inh 29.8 | SENP1 conf inactive | SENP1 kinetic 34.5
CN(C)CCN1C(=O)C(O)=C(C(=O)c2cc3ccccc3o2)C1c1ccc(N(C)C)cc1 (stereo not drawn)	SENP1 inh 30.8 | SENP1 conf inactive | SENP1 kinetic inactive
Oc1ccc(Cl)cc1C1=Nc2ccccc2N=C(c2ccco2)C1	SENP1 inh 67.4 | SENP1 conf 63.8 | SENP1 kinetic 52.2
Cc1cc(C)c2cc(C#N)c(SCC(=O)Nc3cc(C)on3)nc2c1	SENP1 inh 50.3 | SENP1 conf inactive | SENP1 kinetic inactive
C[C@H]1c2cccc(O)c2C(O)=C2C(=O)C3(O)C(O)=C(C(N)=O)C(=O)[C@@H](N(C)C)[C@@H]3[C@@H](O)[C@@H]21 (stereo partly drawn)	none
CC(=O)Nc1cccc(C(=O)OC(C)C(=O)N2CCc3ccccc32)c1 (stereo not drawn)	none
Nc1ccc2oc(=O)c(-c3ccccc3)cc2c1	SENP1 inh 67.9 | SENP1 conf inactive | SENP1 kinetic inactive
O=C(CCc1nnc(-c2ccccc2)o1)NCC1CCN(C2CCCC2)CC1	SENP1 inh 50.2 | SENP1 conf inactive | SENP1 kinetic inactive
CCOc1ccc(Cn2c3ccc(OC)cc3c3nc4ccccc4nc32)cc1OC	SENP1 inh 41.8 | SENP1 conf 67.9 | SENP1 kinetic 48.4
Cc1nc2[nH]onc2c2nccc(=O)c12	SENP1 inh 51.5 | SENP1 conf 49.9 | SENP1 kinetic 48.5
CCN(CC)CCNC(=O)c1nn(-c2ccc(Cl)cc2)c2c1CCc1cc(OC)ccc1-2	none
CCOc1ccc(S(=O)(=O)N2CCN(C(=O)c3ccc(C)c(S(=O)(=O)N4CCOCC4)c3)CC2)cc1	none
O=C1NC(=S)SC1=Cc1cc(Br)ccc1O	SENP1 inh 32.1 | SENP1 conf 96.0 | SENP1 kinetic 52.1
Cc1ccc2c(c1)C(=O)N1[C@H]3c4cc(Br)ccc4OC[C@@H]3[C@H](c3ccccc3)[C@]1(C)C(=O)N2	none
CCCCCn1c(=O)c(F)cn(Cc2ccc(OC)c([N+](=O)[O-])c2)c1=O	none
